For data set [1], the target named is Neuronal acetylcholine receptor subunit alpha-7 (Rattus norvegicus) (UniProt Q05941). Put plainly: Positive allosteric modulator activity at rat alpha7 nAChR expressed in GH4C1 cells assessed as potentiation of acetylcholine response at 3 uM at -70 mV holding potential preincubated for 30 secs followed by co-application with acetylcholine by automated patch clamp assay. The data set is classed as cell-based. An outline of the steps:
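Automated planar patch clamp on stable GH4C1 (rat) cell lines expressing rat α7 nAChR; test compound at 3 μM with an EC₂₀ acetylcholine challenge; percent change in peak current versus acetylcholine alone taken as P₃.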
In general terms: In patch-clamp work, channel activity is measured electrically.

The subject of data set [2] is Mus musculus. The data set can be described thus: Reversal of scopolamine-induced memory impairment in mouse assessed as percentage of increase in spontaneous alteration at 10 mg/kg, po administered with compond and scopolamine at 60 mins snd 30 mins respectively prior to test by T-maze test. The data set is classed as functional. The note with it: read-out: INH. An outline of the steps: (§1)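 Mouse T-maze continuous alternation task with scopolamine-induced impairment of spontaneous alternation; compound given orally in saline-based vehicle with 25% Cremophor ELP over 0.003–10.0 mg/kg; group means compared by one-way ANOVA then Fisher's PLSD, p < 0.05 significant.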

Data set [3] has as its system Mus musculus. The data set can be described thus: Reversal of scopolamine-induced memory impairment in mouse assessed as increase in spontaneous alteration at 3 mg/kg, po administered with compond and scopolamine at 60 mins and 30 mins respectively prior to test by T-maze test. The data set is classed as functional. To be noted: read-out: INH. An outline of the steps: as §1

Data set [4] has as its system Mus musculus. Put plainly: Reversal of scopolamine-induced memory impairment in mouse assessed as increase in spontaneous alteration at 1 mg/kg, po administered with compond and scopolamine at 60 mins and 30 mins respectively prior to test by T-maze test. The data set is classed as functional. To be noted: read-out: INH. An outline of the steps:
as §1

Data set [5] has as its target Neuronal acetylcholine receptor subunit alpha-7 (Rattus norvegicus) (UniProt Q05941). The data set can be described thus: Positive allosteric modulatory activity at rat alpha7 nAChR expressed in GH4C1 cells assessed as potentiation of acetylcholine response at 3 uM at -70 mV holding potential preincubated for 30 secs followed by co-application with acetylcholine by manual patch clamp assay. The data set is classed as cell-based. An outline of the steps:
(§2)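 Conventional manual patch-clamp with a fast-application system on stable GH4C1 cells expressing rat α7 nAChR; currents evoked by acetylcholine with and without test compound; peak-current change relative to acetylcholine alone gives potentiation (P₃ at 3 μM; concentration–response for EC₅₀ and Pmax).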

The test system of data set [6] is Mus musculus. The data set can be described thus: Reversal of scopolamine-induced memory impairment in mouse assessed as spontaneous alteration at 3 to 30 mg/kg, po administered with compond and scopolamine at 60 mins and 30 mins respectively prior to test by T-maze test. The data set is classed as functional, organism-based. An outline of the steps: (§3)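 Mouse T-maze continuous alternation task; reversal of scopolamine-induced loss of spontaneous alternation after ip or oral doses of 3 and 30 mg/kg; significant doses reported.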

The nature of data set [7]: Solubility of the compound at pH 6.5. The data set is classed as physicochemical. To be noted: buffer.
Data set [8] is described as follows: Lipophilicity, log D of the compound at pH 7.4. The data set is classed as physicochemical. To be noted: buffer.
The target of data set [9] is Neuronal acetylcholine receptor subunit alpha-7 (Rattus norvegicus) (UniProt Q05941). The data set can be described thus: Positive allosteric modulatory activity at rat alpha7 nAChR expressed in GH4C1 cells assessed as AUC of potentiation of acetylcholine response at 3 uM at -70 mV holding potential preincubated for 30 secs followed by co-application with acetylcholine by manual patch clamp assay relative to potentiation of current response. The data set is classed as cell-based. An outline of the steps:
as §2

The test system of data set [10] is Mus musculus. The data set can be described thus: Reversal of scopolamine-induced memory impairment in mouse assessed as increase in spontaneous alteration at 3 to 30 mg/kg, ip administered with compond and scopolamine at 60 mins snd 30 mins respectively prior to test by T-maze test. The data set is classed as functional, organism-based. An outline of the steps: as §3

Converted amounts (≈) assume the structure as drawn. The source made the active and inactive calls. The rule behind the calls is not given here. Where only a bound is given, the exact number is not on record here.

Sequence of Neuronal acetylcholine receptor subunit alpha-7 (Rattus norvegicus) (Q05941 whole entry): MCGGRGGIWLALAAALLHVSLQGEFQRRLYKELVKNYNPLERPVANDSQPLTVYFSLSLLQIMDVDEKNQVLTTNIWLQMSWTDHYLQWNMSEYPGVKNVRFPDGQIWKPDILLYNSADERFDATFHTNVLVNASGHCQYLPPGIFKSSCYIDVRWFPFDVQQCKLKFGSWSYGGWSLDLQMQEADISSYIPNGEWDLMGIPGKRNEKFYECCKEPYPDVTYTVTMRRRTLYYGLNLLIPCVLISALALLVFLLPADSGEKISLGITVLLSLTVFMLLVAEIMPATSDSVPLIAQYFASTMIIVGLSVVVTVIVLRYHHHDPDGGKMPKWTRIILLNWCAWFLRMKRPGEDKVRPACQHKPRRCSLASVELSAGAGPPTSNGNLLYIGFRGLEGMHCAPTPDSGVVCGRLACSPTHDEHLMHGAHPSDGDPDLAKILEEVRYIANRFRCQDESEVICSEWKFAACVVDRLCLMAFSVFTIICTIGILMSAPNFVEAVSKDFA

Take `CC1(C)C(CNC2CCCCC2)C1c1ccc(S(N)(=O)=O)cc1` (racemic): in data set [1], the Activity is below 100%.
With `Cc1cc(F)c(F)cc1NC[C@@H]1[C@@H](c2ccc(S(N)(=O)=O)cc2)C1(C)C`, the Activity in [1] turned out to be 420%. In addition, the percent increase in spontaneous alternation at 10 mg/kg with Mus musculus [2] stood at 15%. In addition, the percent reversal of scopolamine-induced memory impairment at 3 mg/kg in the data set on Mus musculus [3] is 31%. Further, in the data set on Mus musculus [4], the percent reversal of scopolamine-induced memory impairment (increase in spontaneous alternation) at 1 mg/kg was 8%.
`Cc1ccc(F)cc1NC[C@@H]1[C@@H](c2ccc(S(N)(=O)=O)cc2)C1(C)C`: the Activity in data set [1] is 460%. For the same compound, the percent increase in spontaneous alternation at 10 mg/kg in the data set with Mus musculus [2] came to 10%. The percent reversal of scopolamine-induced memory impairment at 3 mg/kg in the data set with Mus musculus [3] was determined as 0%. Further, the percent reversal of scopolamine-induced memory impairment (increase in spontaneous alternation) at 1 mg/kg in the data set on Mus musculus [4] was -9%.
As to `COc1ccc(Cl)cc1NC(=O)C1C(c2ccc(S(N)(=O)=O)cc2)C12CCCC2` (racemic), the results for the Activity in [5] and in [1] were 360% and 710%, respectively. For the same compound, the inhibition result with Mus musculus [6] was “inactive”. Further, in [7], the solubility (as a rule, the concentration that dissolves in the medium under given conditions) lay within 1.6 to 3.1 µg/mL (≈ 3.68 to 7.13 µM). Further, in data set [8], the pH-dependent lipophilicity (logD) (in general, lipophilicity at a set pH, counting ionised and neutral species) amounted to 4.2. In data set [9], the Ratio came out at 5.6. For the same compound, the inhibition entry in the data set with Mus musculus [10] is “Active”.
For `CC1(C)[C@H](CNc2ccc(F)cc2OC(F)F)[C@H]1c1ccc(S(N)(=O)=O)cc1`, the Activity in data set [1] came out at 170%. In the data set on Mus musculus [2], the percent increase in spontaneous alternation at 10 mg/kg was 41%. For the same compound, in the data set with Mus musculus [3], the percent reversal of scopolamine-induced memory impairment at 3 mg/kg was found to be 8%. Also, the percent reversal of scopolamine-induced memory impairment (increase in spontaneous alternation) at 1 mg/kg in the data set with Mus musculus [4] came out at 28%.
As for `Cc1ccc(F)cc1NC[C@H]1[C@H](c2ccc(S(N)(=O)=O)cc2)C1(C)C`, the Activity in data set [1] amounted to 17400%.
On the same count and under the same terms, for `COc1ccc(Cl)cc1NCC1C(c2ccc(S(=O)(=O)NN)cc2)C1(C)C` (racemic) the value was 130%.
For `Cc1cc(F)c(Cl)cc1NCC1C(c2ccc(S(N)(=O)=O)cc2)C1(C)C` (racemic), the Activity in data set [1] is 9230%.
On the same count and under the same terms, for `COc1ncccc1NCC1C(c2ccc(S(N)(=O)=O)cc2)C1(C)C` (racemic) the value was 2420%.
The same measure, in the same setting: for `CCOc1ccc(Cl)cc1NC(=O)C1C(c2ccc(S(N)(=O)=O)cc2)C1(CC)CC` (stereo not given) the value was “Active”.
Still for that read-out and setting: for `Cc1ncccc1NCC1C(c2ccc(S(N)(=O)=O)cc2)C1(C)C` (racemic) the value was 130%; for `CC1(C)C(CNc2ccc(N3CCOCC3)cc2)C1c1ccc(S(N)(=O)=O)cc1` (racemic), below 100%.
With `CC1(C)C(CNc2cccc(N3CCOCC3)c2)C1c1ccc(S(N)(=O)=O)cc1` (racemic), the Activity in data set [1] was 460%.
Turning to `CC1(C)[C@@H](CNc2ccc(F)cc2OC(F)F)[C@@H]1c1ccc(S(N)(=O)=O)cc1`, the Activity in data set [1] was determined as 8170%. The percent increase in spontaneous alternation at 10 mg/kg with Mus musculus [2] was found to be 51%. Besides, in the data set on Mus musculus [3], the percent reversal of scopolamine-induced memory impairment at 3 mg/kg was determined as 16%. Besides, the percent reversal of scopolamine-induced memory impairment (increase in spontaneous alternation) at 1 mg/kg in the data set on Mus musculus [4] was determined as 46%.
Consider `Cc1cc(F)c(F)cc1NC[C@H]1[C@H](c2ccc(S(N)(=O)=O)cc2)C1(C)C`, for which, in data set [1], the Activity is 8930%. Besides, in the data set with Mus musculus [2], the percent increase in spontaneous alternation at 10 mg/kg is -5%. For the same compound, the percent reversal of scopolamine-induced memory impairment at 3 mg/kg in the data set on Mus musculus [3] is -15%. The percent reversal of scopolamine-induced memory impairment (increase in spontaneous alternation) at 1 mg/kg in the data set with Mus musculus [4] was -13%.
Regarding `CC(C)(C)c1cc(NCC2C(c3ccc(S(N)(=O)=O)cc3)C2(C)C)no1` (racemic), the Activity in data set [1] is below 100%.
Still for that read-out and setting: for `CC1(C)C(CNc2ccc(F)cc2OC(F)F)C1c1ccc(S(N)(=O)=O)cc1` (racemic) the value was 3360%.
Same read-out and setting: for `CCOc1ccc(Cl)cc1NC(=O)C1C(c2ccc(S(N)(=O)=O)cc2)C1(C1CCCCC1)C1CCCCC1` (stereo not given) the value was “Active”; for `Cc1cc(F)ccc1NCC1C(c2ccc(S(N)(=O)=O)cc2)C1(C)C` (racemic), 8660%.
Same read-out and setting: for `COc1ccc(Cl)cc1NCC1C(c2ccc(S(=O)(=O)NO)cc2)C1(C)C` (racemic) the value was 720%.
Turning to `Cc1cc(F)ccc1NC[C@@H]1[C@@H](c2ccc(S(N)(=O)=O)cc2)C1(C)C`, the Activity in data set [1] amounted to 470%.
On the same count and under the same terms, for `Cc1ccc(Cl)cc1NCC1C(c2ccc(S(N)(=O)=O)cc2)C1(C)C` (racemic) the value was 12300%; for `CC1(C)C(CNc2ccccc2)C1c1ccc(S(N)(=O)=O)cc1` (racemic), 2570 to 9890%.
Still for that read-out and setting: for `CC1(C)C(CNc2cncc(F)c2)C1c1ccc(S(N)(=O)=O)cc1` (racemic) the value was 3000%.
Regarding `CC1(C)[C@@H](CNc2ccc(F)cc2C(F)(F)F)[C@@H]1c1ccc(S(N)(=O)=O)cc1`, the Activity in [1] was determined as 2860%. Besides, the percent increase in spontaneous alternation at 10 mg/kg in the data set on Mus musculus [2] was 79%. The percent reversal of scopolamine-induced memory impairment at 3 mg/kg in the data set with Mus musculus [3] was found to be 39%. Moreover, the percent reversal of scopolamine-induced memory impairment (increase in spontaneous alternation) at 1 mg/kg in the data set on Mus musculus [4] is 40%.
For the compound `Cc1cc(F)ccc1NC[C@H]1[C@H](c2ccc(S(N)(=O)=O)cc2)C1(C)C`, the Activity in data set [1] was found to be 17600%.
On the same count and under the same terms, for `COc1ccc(C(F)(F)F)cc1NCC1C(c2ccc(S(N)(=O)=O)cc2)C1(C)C` (racemic) the value was 8170%; for `CC1(C)C(CNc2cc(F)ccc2OC(F)(F)F)C1c1ccc(S(N)(=O)=O)cc1` (racemic), 2440%.
As for `CC1(C)[C@H](CNc2ccc(F)cc2C(F)(F)F)[C@H]1c1ccc(S(N)(=O)=O)cc1`, the Activity in data set [1] was determined as 410%. In the data set on Mus musculus [2], the percent increase in spontaneous alternation at 10 mg/kg is -9%. In addition, in the data set on Mus musculus [3], the percent reversal of scopolamine-induced memory impairment at 3 mg/kg was 38%. In addition, the percent reversal of scopolamine-induced memory impairment (increase in spontaneous alternation) at 1 mg/kg in the data set on Mus musculus [4] was -18%.
In the case of `COc1ccc(Cl)cc1NC(=O)C1C(c2ccc(S(N)(=O)=O)cc2)C1(C)C` (racemic), the Activity is 420% in data set [5] and 660% in data set [1]. In addition, the solubility in data set [7] was in the range of 3.1 to 6.3 µg/mL (≈ 7.58 to 15.4 µM). Besides, the pH-dependent lipophilicity (logD) in [8] was determined as 3.7. Further, in [9], the Ratio amounted to 5.6. Also, the inhibition entry in the data set on Mus musculus [10] is “Active”.
For `COc1ccc(Cl)cc1NC(=O)c1cccc(-c2ccc(S(N)(=O)=O)cc2)c1`, in the data set with Mus musculus [6], the inhibition entry was “inactive”. Besides, in [1], the Activity turned out to be 410%.
In the case of `COc1ccc(S(N)(=O)=O)cc1NCC1C(c2ccc(S(N)(=O)=O)cc2)C1(C)C` (racemic), the Activity in data set [1] was below 100%.

Source of the values: ChEMBL document CHEMBL4364238, “Discovery of BNC375, a Potent, Selective, and Orally Available Type I Positive Allosteric Modulator of α7 nAChRs” (ACS Med Chem Lett, 2019).
